Assay results collected from several papers.
gag-pol reverse transcriptase: Gag-Pol polyprotein, reverse transcriptase (gag-pol, Human immunodeficiency virus 1, UniProt P03366)
HTR3A: 5-hydroxytryptamine receptor 3A (HTR3A, Homo sapiens, UniProt P46098)
ADRA2A: Alpha-2A adrenergic receptor (ADRA2A, Homo sapiens, UniProt P08913)
OPRD1: Delta-type opioid receptor (OPRD1, Homo sapiens, UniProt P41143)
OGT: UDP-N-acetylglucosamine--peptide N-acetylglucosaminyltransferase 110 kDa subunit (OGT, Homo sapiens, UniProt O15294)

Cc1cn([C@@H]2CC[C@H](OC(C(=O)O)C(=O)O)C2)c(=O)[nH]c1=O (relative stereo)  IC50 (gag-pol reverse transcriptase; enzyme activity; inhibitor; radiometric): 42 µM
C[C@H](N)Cn1ncc2ccc3c(c21)CCCO3  IC50 (HTR3A; ligand displacement; radioligand): 31.7 µM
CC(CCc1ccccc1)NC(C)C(O)c1ccc(O)cc1 (stereo not drawn)  IC50 (ADRA2A; ligand displacement; radioligand): 9.39 µM
CNC[C@@H](Cc1ccc(O)cc1)N1CCN(CCc2cccc(C)c2)[C@@H](C(C)C)C1  IC50 (OPRD1; cell-free assay): > 10 µM
CC(C)c1ccc(O)c(=O)c(O)c1  IC50 (gag-pol reverse transcriptase; enzyme activity; inhibitor; FRET): 0.308 µM
CCN(CC)C(=O)C1CN2CCc3cc(OC)c(OC)cc3C2CC1OC(C)=O (stereo not drawn)  IC50 (ADRA2A; calcium signal; antagonist): 0.45 µM
Cc1c(O)c(O)cc2c1CC=C1[C@@]2(C)CC[C@@]2(C)[C@@H]3C[C@](C)(C(=O)O)CC[C@]3(C)CC[C@]12C  IC50 (Androgen receptor (AR, Homo sapiens, UniProt P10275); ligand displacement in cells; radioligand): 0.057 µM
CC[C@H](C)[C@H](NC(=O)[C@H](CO)NC(=O)[C@H](Cc1ccc(O)cc1)NC(=O)[C@H](CCCCN)NC(=O)[C@@H]1CCCN1C(=O)[C@H](CCSC)NC(=O)[C@H](Cc1ccccc1)NC(=O)[C@H](CCSC)NC(=O)[C@@H](NC(=O)[C@@H]1CCCN1C(=O)[C@H](Cc1ccccc1)NC(=O)[C@H](CC(=O)O)NC(=O)CNC(=O)[C@H](CCCCN)NC(=O)[C@@H](N)CCCCN)C(C)C)C(=O)N[C@H](C(=O)N[C@@H](Cc1ccccc1)C(=O)O)[C@@H](C)CC  IC50 (OGT; enzyme activity; inhibitor; fluorescence): 5.3 µM
CCC[C@H](CN[C@H](CNC)Cc1ccc(O)cc1)NCCC1CCCC1  IC50 (OPRD1; cell-free assay): > 10 µM
CN1CCC(=C2c3ccccc3CCc3sccc32)CC1  IC50 (ADRA2A; ligand displacement; radioligand): 0.577 µM
CCCCCCCCC[C@@H]1CC(=O)NCC(=O)N[C@H](Cc2ccc(O)cc2)C(=O)NCC(=O)N[C@@H](Cc2ccccc2)C(=O)O1  IC50 (OPRD1; ligand displacement; radioligand): 38 µM
CC[C@H](C)[C@H](NC(=O)[C@H](CO)NC(=O)[C@H](Cc1ccc(O)cc1)NC(=O)[C@H](CCCCN)NC(=O)[C@@H]1CCCN1C(=O)[C@H](CCSC)NC(=O)[C@H](Cc1ccccc1)NC(=O)[C@H](CCSC)NC(=O)[C@@H](NC(=O)[C@@H]1CCCN1)C(C)C)C(=O)N[C@H](C(=O)N[C@@H](Cc1ccccc1)C(=O)O)[C@@H](C)CC  IC50 (OGT; enzyme activity; inhibitor; fluorescence): 20 µM
CCC[C@H](CNC)NC[C@@H](CCC)NCC1CCC(C)CC1 (stereo partly drawn)  IC50 (OPRD1; cell-free assay): > 10 µM
C[C@@H](NC(=O)[C@@H](N)Cc1ccc(O)cc1)C(=O)NCC(=O)N[C@H](CC(=O)NNC(=O)C[C@H](Cc1ccccc1)NC(=O)CNC(=O)[C@@H](C)NC(=O)[C@@H](N)Cc1ccc(O)cc1)Cc1ccccc1  IC50 (OPRD1; ligand displacement; radioligand): 0.00145 µM
CC(C)[C@@H]1CN([C@@H](CNCc2ccccc2)C(C)C)CCN1CCc1ccccc1  IC50 (OPRD1; cell-free assay): > 10 µM
CC(C)Cc1ccc([C@@H](C)C(=O)O)cc1  IC50 (Histone acetyltransferase p300 (EP300, Homo sapiens, UniProt Q09472); enzyme activity; inhibitor; mobility shift): ~6000 µM
Cc1cc(/C=C/C#N)cc(C)c1Nc1ccnc(Nc2ccc(C#N)cc2)n1  IC50 (gag-pol reverse transcriptase; enzyme activity; inhibitor): 0.0214 µM
CC(C)[C@H](CNCc1ccccc1)N1CCN(CCC2CC3CCC2C3)[C@@H](Cc2ccccc2)C1 (stereo partly drawn)  IC50 (OPRD1; cell-free assay): > 10 µM
CCOC(=O)c1cncn1C(C)c1ccc(C2(C(F)(F)F)N=N2)cc1 (stereo not drawn)  IC50 (HTR3A; ion current; two-electrode voltage clamp; oocytes): 9 µM
CCCC[C@H](CNCc1ccccc1)N1CCN(CC(C)C)[C@H](Cc2ccc(O)cc2)C1  IC50 (OPRD1; cell-free assay): > 10 µM
Cc1cn([C@@H]2C=C[C@H](OC(P(=O)(O)O)P(=O)(O)O)C2)c(=O)[nH]c1=O (relative stereo)  IC50 (gag-pol reverse transcriptase; enzyme activity; inhibitor; radiometric): 204 µM
